Data on one compound can be found in ChEMBL document CHEMBL5149972, “Novel Antimalarial Tetrazoles and Amides Active against the Hemoglobin Degradation Pathway in Plasmodium falciparum” (J Med Chem, 2021).

SMILES strings stand for the structures. Converted amounts (≈) assume the structure as drawn. Bounds are passed on as bounds.

The test system of data set [1] is Plasmodium falciparum. The data set is described as follows: Antiplasmodial activity against lab-derived ELQ300 resistant Plasmodium falciparum Dd2-PfCytB mutant infected in human RBC assessed as parasite growth inhibition incubated for 72 hrs by SYBR Green dye based fluorescence assay. It counts as functional, organism-based. As to conditions: Erythrocyte.
The test system of data set [2] is Plasmodium falciparum. Put plainly: Antiplasmodial activity against asexual blood stage Plasmodium falciparum 3D7 infected in human RBC assessed as parasite growth inhibition incubated for 72 hrs by SYBR Green dye based fluorescence assay. It counts as functional, organism-based. As to conditions: Plasmodium falciparum, 3D7, Erythrocyte, 72 h. Summed up:
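Blood-stage cultures at 2% hematocrit, human O+ RBCs, RPMI 1640 + 25 mM HEPES, 0.5% Albumax-I, 23 mM bicarbonate, 92 μM hypoxanthine. Start at 0.5% parasitemia; 72 h at 37°C, 5% CO₂; freeze-thaw, then SYBR Green in saponin/Triton lysis buffer, 4 h RT dark; fluorescence ex 485/em 535 nm. 10-point curves, technical duplicates or triplicates, final 0.5% DMSO; four-parameter fit gives EC₅₀; mean ± std dev of biological replicates.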

In data set [3] the test system is Plasmodium falciparum. The data set is described as follows: Antiplasmodial activity against chloroquine and pyrimethamine resistant Plasmodium falciparum 7G8 infected in human RBC assessed as parasite growth inhibition incubated for 72 hrs by SYBR Green dye based fluorescence assay. As to conditions: 7G8, Erythrocyte. The class given is functional, organism-based.

Data set [4] relates to Plasmodium falciparum. Put plainly: Antiplasmodial activity against lab-derived DSM265 resistant Plasmodium falciparum Dd2-PfDHODH mutant infected in human RBC assessed as parasite growth inhibition incubated for 72 hrs by SYBR Green dye based fluorescence assay. The class given is functional, organism-based. As to conditions: Erythrocyte.
The test system of data set [5] is Plasmodium falciparum. The data set is described as follows: Antiplasmodial activity against Plasmodium falciparum mature stage V gametocyte assessed as inhibition of male gametocyte formation by luciferase reporter assay. It counts as functional, organism-based.
The test system of data set [6] is Plasmodium falciparum. The data set is described as follows: Antiplasmodial activity against Rac-N-(Pyridin-3-yl(1-(o-tolyl)-1H-tetrazol-5-yl)methyl)-N-(3-(trifluoromethyl)benzyl)Cyclopropanamine resistant Plasmodium falciparum 3D7 clone F1-E4 ring-stage parasite assessed as parasite growth inhibition incubated for 72 hrs by SYBR Green and MitoTracker Deep Red FM dye based flow cytometry. It counts as functional, organism-based. Summed up: (§1)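 Clonal 3D7-A10 lines recovered after single-step selection; ring stages at 0.2% parasitemia, 1% hematocrit in RPMI-1640 with 0.5% Albumax. 72 h exposure to a 10-point 2-fold dilution series in duplicate with DMSO controls, final DMSO <0.5%. Survival read by flow cytometry, SYBR Green as nuclear stain and MitoTracker Deep Red FM as vital dye. EC₅₀ and EC₉₀ reported with fold shift relative to parental 3D7-A10.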
(In general: A flow cytometer gives signals particle by particle.)

Data set [7] deals with Plasmodium falciparum. Put plainly: Antiplasmodial activity against chloroquine and pyrimethamine resistant Plasmodium falciparum K1 infected in human RBC assessed as parasite growth inhibition incubated for 72 hrs by SYBR Green dye based fluorescence assay. The class given is functional, organism-based. As to conditions: K1, Erythrocyte.
The subject of data set [8] is Plasmodium falciparum. Put plainly: Antiplasmodial activity against chloroquine resistant Plasmodium falciparum Dd2-Dd2 mutant replaced with recombinant Dd2 sequence at endogenous pfcrt Dd2 locus infected in human RBC assessed as parasite growth inhibition incubated for 72 hrs by SYBR Green dye based fluorescence assay. The class given is functional, organism-based. As to conditions: Erythrocyte. Summed up: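 Gene-edited Dd2 lines with the endogenous pfcrt locus replaced by zinc-finger nuclease editing. Concentration-response curves run with technical duplicates at each concentration; values are the average of two biological replicates, with std dev given where more replicates were collected.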

In a further data set the test system is Hemozoin. Put plainly: Inhibition of Beta-hematin assessed as bis-pyridyl-Fe(III)PPIX complex formation incubated for 5 hrs by NP40 detergent-mediated colorimetric assay.
Data set [9] deals with Plasmodium falciparum. The data set is described as follows: Antiplasmodial activity against lab-derived […] resistant Plasmodium falciparum Dd2-PfeEF2 mutant infected in human RBC assessed as parasite growth inhibition incubated for 72 hrs by SYBR Green dye based fluorescence assay. It counts as functional, organism-based. As to conditions: Erythrocyte.
Data set [10] deals with Plasmodium falciparum. The data set is described as follows: Antiplasmodial activity against Rac-N-(Pyridin-3-yl(1-(o-tolyl)-1H-tetrazol-5-yl)methyl)-N-(3-(trifluoromethyl)benzyl)Cyclopropanamine resistant Plasmodium falciparum 3D7 clone F2-H12 ring-stage parasite assessed as parasite growth inhibition incubated for 72 hrs by SYBR Green and MitoTracker Deep Red FM dye based flow cytometry. The class given is functional, organism-based. A digest of the protocol: as §1

Data set [11] can be described thus: Kinetic solubility of compound in PBS at pH 2 by HPLC analysis. It counts as physicochemical. As to conditions: read-out: Kinetic_solubility.
In data set [12] the test system is Plasmodium falciparum. The data set is described as follows: Antiplasmodial activity against Rac-N-(Pyridin-3-yl(1-(o-tolyl)-1H-tetrazol-5-yl)methyl)-N-(3-(trifluoromethyl)benzyl)Cyclopropanamine resistant Plasmodium falciparum 3D7 clone F2-A11 ring-stage parasite assessed as parasite growth inhibition incubated for 72 hrs by SYBR Green and MitoTracker Deep Red FM dye based flow cytometry. It counts as functional, organism-based. Summed up:
as §1

Turning to `Cc1ccccc1-n1nnnc1C(c1cccnc1)N(Cc1cccc(C(F)(F)F)c1)C1CC1` (racemic), the EC50 in the data set with Plasmodium falciparum [1] is 0.85 µM; in the data set on Plasmodium falciparum [2], 0.38 µM; in the data set with Plasmodium falciparum [3] it was 0.18 µM; with Plasmodium falciparum [4], 0.8 µM; with Plasmodium falciparum [5] it was more than 25 µM; in the data set on Plasmodium falciparum [6] (3D7 clone F1-E4, 72 h), 0.74 µM. For the same compound, the EC50 was determined as 0.36 µM with Plasmodium falciparum [7]; 0.45 µM with Plasmodium falciparum [8]; 0.92 µM in the data set with Plasmodium falciparum [9]; 0.64 µM in the data set on Plasmodium falciparum [10] (3D7 clone F2-H12, 72 h); 0.67 µM in the data set on Plasmodium falciparum [12] (3D7 clone F2-A11, 72 h). The EC90 turned out to be 1.5 µM with Plasmodium falciparum [6] (3D7 clone F1-E4, time 72 hrs); 1.3 µM in the data set on Plasmodium falciparum [10] (3D7 clone F2-H12, time 72 hrs); 1.3 µM in the data set on Plasmodium falciparum [12] (3D7 clone F2-A11, time 72 hrs). Moreover, the IC50 with Hemozoin amounted to 76 µM. For the same compound, the solubility kinetic in data set [11] stood at 12 µg/mL (≈ 25.8 µM).

The term EC50 denotes the concentration giving half of the maximal effect. As usually defined, the EC90 is the concentration at which the effect reaches the 90% level. As usually defined, the IC50 is the midpoint of a concentration-inhibition curve.
